TNAP act hi DEA: TNAP activators at high phosphate acceptor level, primary screen, biochemical, luminescence, uHTS; Alkaline phosphatase, tissue-nonspecific isozyme (Homo sapiens), P05186; purified TNAP, CDP-star luminescence, 1 M DEA, 30 min; active compounds read high; 0 = EDTA background, 1 = DMSO-only activity; activation factor at 20 µM; 200,000 tested, under 10 active; AID 1136, 2008;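 active = activation factor at least 2 at 20 µM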
Target sequence (P05186 whole entry, looked up): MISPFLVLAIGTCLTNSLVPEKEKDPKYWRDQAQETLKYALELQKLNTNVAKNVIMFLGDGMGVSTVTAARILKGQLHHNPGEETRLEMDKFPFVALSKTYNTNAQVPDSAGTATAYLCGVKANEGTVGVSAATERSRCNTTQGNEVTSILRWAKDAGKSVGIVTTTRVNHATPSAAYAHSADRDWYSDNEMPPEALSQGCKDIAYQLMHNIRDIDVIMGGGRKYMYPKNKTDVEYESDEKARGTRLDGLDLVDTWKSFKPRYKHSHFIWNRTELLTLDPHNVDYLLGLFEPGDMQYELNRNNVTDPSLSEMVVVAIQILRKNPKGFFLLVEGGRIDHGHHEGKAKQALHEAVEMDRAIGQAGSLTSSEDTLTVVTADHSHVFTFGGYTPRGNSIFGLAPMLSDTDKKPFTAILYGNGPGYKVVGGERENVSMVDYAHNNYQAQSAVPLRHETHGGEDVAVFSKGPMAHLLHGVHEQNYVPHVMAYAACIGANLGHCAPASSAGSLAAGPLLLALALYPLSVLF
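system = human TNAP | amount = enzyme diluted 1/800 final | reagent = 100 µM CDP-star substrate | signal = luminescent substrate turnover signal | dosing = one dose, 20 µM | benchmarks = EDTA negative control, DMSO positive control | measure = activation factor | timing = 30 min reaction, room temperature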
TNAP inh hiacc: human TNAP enzyme inhibitors, primary screen, biochemical, luminescent, high phosphate acceptor level, uHTS; inhibition, % at 20 µM; AID 1135, 2008; purified TNAP, CDP-star luminescence, 1 M DEA; hit rate 0.03% among 200,000;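 active = over 50% inhibition of tissue-nonspecific alkaline phosphatase at 20 µM in the single-dose screen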
CHT block: inhibitors of human choline transporter CHT; CHT-expressing cells, membrane potential dye, choline response; active compounds read low; B-score at 10 µM; hit rate 0.86% among 310,000;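 active = B-score over 3 SD under the library average, and starting fluorescence ratio not unusually high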;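 also: choline stimulus applied at its EC90 after an EC20 pre-addition; B-score computed on integrated fluorescence ratio after choline addition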
CHT PAM: CHT positive allosteric modulators, primary screen, cell-based, membrane potential dye, choline EC20; CHT-expressing cells; active compounds read high; LV-AA mutant CHT in HEK293 cells; hit rate 0.49% among 310,000; High affinity choline transporter 1 (Homo sapiens), Q9GZV3; B-score at 10 µM; AID 488977, 2010;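 active = initial fluorescence not abnormally high and integrated response B-score, plate-corrected, over 3 SD above library mean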
ABCB6 inh 2: ABCB6 transporter inhibitors, primary screen, K562-ABCB6 cells, flow cytometry, MLPCN library. ATP-binding cassette sub-family B member 6 (Homo sapiens), Q9NP58. K562-ABCB6 porphyrin accumulation, 1 h; active compounds read low. fluorescence ratio to DMSO, % at 10 µM. hit rate 0.19% among 360,000;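 active = fluorescence ratio to DMSO below 75%, the collection mean minus 3 SD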;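 also: signal is porphyrin accumulated inside mitochondria; lower ratio means ABCB6 inhibition with less porphyrin fluorescence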
TNAP inh no acc: human TNAP enzyme inhibitors, primary screen, biochemical, luminescent, no phosphate acceptor, uHTS. Alkaline phosphatase, tissue-nonspecific isozyme (Homo sapiens), P05186. purified TNAP, CDP-star luminescence, 30 min. inhibition, % at 20 µM. hit rate 0.26% among 200,000;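 active = tissue-nonspecific alkaline phosphatase inhibition above about 50% at 20 µM in the single-dose screen, limit read from the data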
CHT act confirm: CHT activators, confirmation, cell-based, membrane potential dye, duplicate | shares compounds with CHT PAM | CHT-expressing cells, membrane potential dye fluorescence (FDSS); % of choline EC20–EC90 response window; HEK293 expressing CHT LV-AA mutant; choline added at its EC20 | activation, % at 10 µM | hit rate 91% among 2,500;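 active = primary screen active, with duplicate mean activation above negative control mean plus 3 SD, cut at about 11% in these data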
HEK293 MP dye: membrane potential response in parental HEK293 cells, counter-screen for CHT activator project, cell-based, membrane potential dye; shares compounds with CHT PAM; membrane potential dye fluorescence (FDSS); measured after EC20 choline addition; ratio readout change at 10 µM, hits read low; hit rate 62% among 2,500; AID 623908, 2012;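 active = duplicate-averaged ratio beyond 3 SD from buffer wells, up or down, though filed actives are nearly all decreases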
Of the large screens only hits and unclear results are named; the others gave an inactive call (follow-up assays come after a bar, where shown). Sampled rows, rich in hits. Any-hit rate of the full collection: about 1.4%.

O=[N+]([O-])c1ccc(Cl)c(-c2ccc(/C=N/n3cnnc3)o2)c1	none (no result: TNAP act hi DEA, TNAP inh hiacc, TNAP inh no acc) | CHT act confirm 39.1 | HEK293 MP dye -50.8
Nc1nc(-c2cccnc2)nn1C(=O)c1ccc(Cl)cc1	none (no result: CHT block, CHT PAM)
CN(C)c1ccnc2sc3c(NCC(O)CO)ncnc3c12 (configuration not stated)	CHT PAM 6.7 | CHT act confirm 50 | HEK293 MP dye -44
Nc1c(-c2cccc([N+](=O)[O-])c2)nc2ccccn12	none | CHT act confirm 52.9 | HEK293 MP dye -50.5
COc1cc(C(=O)OCCCN2CCCN(CCCOC(=O)c3cc(OC)c(OC)c(OC)c3)CC2)cc(OC)c1OC	CHT PAM 9.1 (no result: TNAP act hi DEA, TNAP inh hiacc, TNAP inh no acc) | CHT act confirm 44 | HEK293 MP dye -31
C/C=C/C=C/C(=O)[C@@H]1[C@@H]([C@]2(C)OC(=O)C(C)=C2O)[C@H]2/C(=C(O)/C=C/C=C/C)C(=O)[C@]1(C)C(=O)C2(C)O (some centres not stated)	none (no result: TNAP act hi DEA, TNAP inh hiacc, TNAP inh no acc)
CC1CC(C)CN(CCCNC(=O)COc2cc(=O)n(C)c3ccccc23)C1 (configuration not stated)	none | CHT act confirm 17 | HEK293 MP dye -28
COCCCNC(=O)c1cc(Sc2nnc(C)s2)nc2ccccc12	none (no result: TNAP act hi DEA, TNAP inh hiacc, TNAP inh no acc)
O=C(Nc1ccc(S(=O)(=O)N2CCCC2)cc1)c1c(F)cccc1F	none (no result: TNAP act hi DEA, TNAP inh hiacc, TNAP inh no acc)
Cc1ccc(-c2cc3cccc[n+]3cc2-c2ccc(C)cc2)cc1	CHT PAM 8.2 | CHT act confirm 63 | HEK293 MP dye -39
Cc1cc(C)c2c(ccc3ccccc32)n1	none (no result: TNAP act hi DEA, TNAP inh hiacc, CHT block, CHT PAM, TNAP inh no acc)
COC(=O)c1ccc(N2CCN(C)CC2)c(NC(=O)COc2ccc(OC)cc2)c1	CHT PAM 9.22 | CHT act confirm 68.7 | HEK293 MP dye -65.5
CCn1cc(C(=O)OCC(=O)c2ccccc2)c(=O)c2ccc(C)nc21	none (no result: CHT block, CHT PAM)
COc1ccc(CNc2nc3nc4c(c(=O)n3[nH]2)CCC4)cc1	none
Cc1sc2nc3ccc(NCc4ccco4)nn3c(=O)c2c1C	CHT PAM 6.6 | CHT act confirm 12 | HEK293 MP dye -37
CCCCn1nc2cc(C(=O)NCc3cc(C(F)(F)F)cc(C(F)(F)F)c3)ccc2c1OCC	none
CCC(C)Sc1cc(-c2nc3ccc(C)cn3c2NCc2ccccc2)ccc1OC (configuration not stated)	CHT PAM 7.71 (no result: TNAP act hi DEA, TNAP inh hiacc, TNAP inh no acc) | CHT act confirm 22.1 | HEK293 MP dye -24.8
O=C(Nc1nc2ccccc2n1CCN1CCCCC1)c1ccco1	CHT PAM 8.1 | CHT act confirm 29 | HEK293 MP dye -41
CC1CN(S(=O)(=O)c2cc(C(=O)N(C)Cc3cccs3)ccc2Cl)CC(C)O1 (configuration not stated)	none (no result: TNAP act hi DEA, TNAP inh hiacc, CHT block, CHT PAM, TNAP inh no acc)
CC(C)C1Cc2c(sc3c2c(=O)n(-c2ccccc2)c2n[nH]c(=S)n32)CO1 (configuration not stated)	none (no result: TNAP act hi DEA, TNAP inh hiacc, TNAP inh no acc)
CCC[n+]1c2ccccc2cc2ccccc21	none (no result: TNAP act hi DEA, TNAP inh hiacc, TNAP inh no acc) | CHT act confirm 76 | HEK293 MP dye -71
CCCS(=O)(=O)NC(=O)C1(C)CCN(C(=O)c2ccc(C(F)(F)F)nc2C)C1 (configuration not stated)	none (no result: TNAP act hi DEA, TNAP inh hiacc, CHT block, CHT PAM, TNAP inh no acc)
O=C(Nc1ccccc1C(=O)NCCCN1CCOCC1)c1cccc([N+](=O)[O-])c1	CHT PAM 6.3 (no result: TNAP act hi DEA, TNAP inh hiacc, TNAP inh no acc) | CHT act confirm 50 | HEK293 MP dye -59
CCOC(=O)Cc1cc(=O)[nH]c(Nc2nc3ccccc3o2)n1	none
CN1CCN(CCCN2c3ccccc3Sc3ccc(S(=O)(=O)N(C)C)cc32)CC1	none (no result: TNAP act hi DEA, TNAP inh hiacc, TNAP inh no acc) | CHT act confirm 16.4 | HEK293 MP dye -29.8
CCOc1cc(NC(=O)c2ccco2)c(OCC)cc1NC(=O)c1ccco1	CHT PAM 11 (no result: TNAP act hi DEA, TNAP inh hiacc, TNAP inh no acc) | CHT act confirm 21 | HEK293 MP dye inactive
O=C1OCCOC2CCCc3oc(C4=CCCCC4)c1c32 (configuration not stated)	none (no result: TNAP act hi DEA, TNAP inh hiacc, CHT block, CHT PAM, TNAP inh no acc)
CN(CC(=O)Nc1cccc(F)c1)C(=O)COc1cccc2c1OC(C)(C)C2	none (no result: TNAP act hi DEA, TNAP inh hiacc, TNAP inh no acc)
CCN1CCCC1CNC(=O)CSc1cc(=O)n(C)c2cc(Cl)ccc12 (configuration not stated)	none | CHT act confirm 50 | HEK293 MP dye -34
Cc1ccc(CNC(=O)CNC(=O)c2ccc(C(C)(C)C)cc2)n1C	none (no result: TNAP act hi DEA, TNAP inh hiacc, CHT block, CHT PAM, TNAP inh no acc)
Cc1sc2nc(CN3CCCC3)nc(N3CCC(C(N)=O)CC3)c2c1C	CHT PAM 8.9 | CHT act confirm 67 | HEK293 MP dye -54
CCOC(=O)c1cnc2ccc(Cl)cc2c1NCCN(C)C	none | CHT act confirm 27 | HEK293 MP dye -39
Cn1c(C(=O)NCCCN2CCCC2=O)cc2c(=O)n(C)c3ccccc3c21	none | CHT act confirm 27.3 | HEK293 MP dye -31.6
Cc1cc(=O)[nH]c2c1c(C)nn2-c1ccccc1	none
CCOc1cc(NC(=S)NC)c(OCC)cc1NC(=O)c1ccco1	none
COc1ccccc1C(=O)NNC(=O)c1sccc1-n1cccc1	none
CN1C(=O)/C(=C/c2ccc(C(=O)Nc3ccc(O)cc3C(=O)O)cc2)SC1=S	none (no result: TNAP act hi DEA, TNAP inh hiacc, TNAP inh no acc)
COc1ccc(N2CCN(C3CCCN(C(=O)c4cccc(C)n4)C3)CC2)cc1 (configuration not stated)	none (no result: TNAP act hi DEA, TNAP inh hiacc, TNAP inh no acc)
CC(C)c1ccc(NC(=O)Nc2nc(CN)cs2)cc1	none (no result: TNAP act hi DEA, TNAP inh hiacc, CHT block, CHT PAM, TNAP inh no acc)
Cc1ccc2ccc3ccc(C)nc3c2n1	CHT PAM 10.5 (no result: TNAP act hi DEA, TNAP inh hiacc, TNAP inh no acc) | CHT act confirm 67.4 | HEK293 MP dye -75.1
COc1ccc(S(=O)(=O)N2CCC(C)CC2)cc1OC	none (no result: TNAP act hi DEA, TNAP inh hiacc, TNAP inh no acc)

Screens (PubChem BioAssay)
